This note sets out measurements from ChEMBL document CHEMBL4823330, “Piperazinyl Bicyclic Derivatives as Selective Ligands of the α2δ-1 Subunit of Voltage-Gated Calcium Channels” (ACS Med Chem Lett, 2021).

Broadly, the inhibition is the drop in the measured response relative to a control, in per cent. For orientation: IC50 means the point on the concentration scale where inhibition reaches its midpoint. As a reminder, the logD is lipophilicity at a set pH, counting ionised and neutral species. What is called logP is the decadic logarithm of the partition coefficient of the neutral form, usually between octanol and water. In general, Cmax refers to the highest concentration seen after dosing. What is called AUC(0-t) is exposure summed from dosing to a finite time, without extrapolation to infinity. In general, Ki refers to the dissociation constant of the complex between target and ligand, obtained from inhibition or displacement. As usually defined, the efflux ratio is the permeability from basolateral to apical divided by that in the opposite direction, in the common usage.

Series [1] can be described thus: Metabolic stability in mouse liver microsomes assessed as intrinsic clearance per mg protein at 1 uM measured upto 60 mins in presence of NADPH generating system by UPLC-MS/MS analysis. Particulars: read-out: CLH. Format: ADME, Microsome. (Liver microsomes are vesicles of endoplasmic reticulum, rich in cytochrome P450 enzymes.)
The next series addresses CYP1A2 (Homo sapiens, UniProt P05177). As to the kind of experiment: Inhibition of CYP1A2 (unknown origin) at 1 uM relative to control. Format: ADME. A digest of the protocol:
(§1)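 Recombinant human CYP isoforms (1A2, 2C9, 2C19, 2D6) were each tested with compound at 1 μM. Read-out is percent inhibition.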

In series [2] the target is Voltage-gated inwardly rectifying potassium channel KCNH2 (Homo sapiens, UniProt Q12809). As to the kind of experiment: Inhibition of human ERG.
Series [3] can be described thus: Lipophilicity, logD of compound at pH 7.4. Format: physicochemical. The conditions noted are these: buffer.
The next series addresses CYP3A4 (Homo sapiens, UniProt P08684). In words: Inhibition of recombinant CYP3A4 (unknown origin) using BFC as substrate at 1 uM measured after 30 mins in presence of NADPH generating system by fluorescence assay relative to control. Format: ADME. The conditions noted are these: recombinant CYP3A4, probe BFC. Put shortly:
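Recombinant human CYP3A4 incubated with test compound at 1 μM. 7-Benzyloxy-4-trifluoromethylcoumarin (BFC) was the probe substrate, with fluorescence read-out, reported as percent inhibition.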

In another series the test system is Mus musculus. In words: Analgesic activity in CD1 mouse model of capsaicin-induced mechanical hypersensitivity assessed as reduction in mechanical hypersensitivity at 20 mg/kg, ip administered 30 mins prior to capsaicin stimulation and measured after 15 mins. Format: functional. The conditions noted are these: time 45 min, 0.75 h. Also noted: scale not given: the % may be the effect or the level left. Put shortly: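 Male CD1 mice, 8–12 per group, given 20 mg/kg ip alongside vehicle and pregabalin comparator groups. Capsaicin test read out as percentage reduction in capsaicin-induced mechanical hypersensitivity.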

Series [4] can be described thus: Metabolic stability in rat liver microsomes assessed as intrinsic clearance per mg protein at 1 uM measured upto 60 mins in presence of NADPH generating system by UPLC-MS/MS analysis. The class given is ADME, Microsome. The conditions noted are these: read-out: CLH.
The target in the next series is CYP2C9 (Homo sapiens, UniProt P11712). In words: Inhibition of CYP2C9 (unknown origin) at 1 uM relative to control. Format: ADME. Put shortly:
as §1

Series [5] is described as follows: Induction of motor coordination impairment in CD1 mouse assessed as latency to fall at 20 mg/kg, ip measured upto 180 mins by rotarod test. The class given is organism-based. Particulars: in vivo, 3 h. Put shortly: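 Mice were dosed at 20 mg/kg ip, with vehicle and pregabalin groups run in the same paradigm. Latency to fall from the elevated rotating drum was recorded at 30, 120 and 180 min after administration.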
On the technique in general: In the rotarod test animals must keep their balance on a rotating rod.

For another series, the target named is CYP2C19 (Homo sapiens, UniProt P33261). In words: Inhibition of CYP2C19 (unknown origin) at 1 uM relative to control. Format: ADME. A digest of the protocol:
as §1

Series [6] can be described thus: Lipophilicity, logP of compound. Format: physicochemical. Particulars: octanol/water.
Series [7] can be described thus: Cmax in CD1 mouse at 20 mg/kg, ip measured upto 24 hrs by UPLC-MS/MS analysis. Particulars: in vivo. Further details: route intraperitoneal, dose 20 mg/kg, time <=24. Format: ADME, organism-based. A digest of the protocol:
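Male CD1 mice given a single ip dose of 20 mg/kg. Cmax was taken from the plasma concentration profile.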

Series [8] can be described thus: AUC(0 to t) in CD1 mouse at 20 mg/kg, ip measured upto 24 hrs by UPLC-MS/MS analysis. The class given is ADME, organism-based. Further details: route intraperitoneal, dose 20 mg/kg, time <=24. The conditions noted are these: in vivo.
Series [9] can be described thus: Permeability of compound in human Caco2 cells. The class given is ADME, cell-based. The conditions noted are these: Caco-2, read-out: permeability.
In series [10] the target is Voltage-dependent calcium channel subunit alpha-2/delta-1 (Homo sapiens, UniProt P54289). As to the kind of experiment: Displacement of [3H]-gabapentin from human Cav alpha2delta1 expressed in CHO-K1 cell membranes incubated for 60 mins by scintillation counting method. Further details: species or system Membrane. Put shortly:
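Radioligand binding with [3H]-gabapentin on α2δ-1-enriched membranes from CHO-K1 cells expressing human Cav2.2/β3/α2δ1. Compounds were first screened at 10 μM. Ki was calculated for those giving more than 50% inhibition. Values are mean ± SD of two determinations.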

The nature of series [11]: Metabolic stability in human liver microsomes assessed as intrinsic clearance per mg protein at 1 uM measured upto 60 mins in presence of NADPH generating system by UPLC-MS/MS analysis. Format: ADME, Microsome. The conditions noted are these: read-out: CLH.
The next series addresses CYP2D6 (Homo sapiens, UniProt P10635). In words: Inhibition of CYP2D6 (unknown origin) at 1 uM relative to control. The class given is ADME. Put shortly: as §1
Series [12] in a line: Efflux ratio of permeability in human Caco2 cells. Format: ADME, cell-based. The conditions noted are these: Caco-2. For orientation: Caco-2 cells form a polarised layer with tight junctions and transporters.

Bounds are passed on as bounds.

Sequence of CYP3A4 (P08684 whole entry): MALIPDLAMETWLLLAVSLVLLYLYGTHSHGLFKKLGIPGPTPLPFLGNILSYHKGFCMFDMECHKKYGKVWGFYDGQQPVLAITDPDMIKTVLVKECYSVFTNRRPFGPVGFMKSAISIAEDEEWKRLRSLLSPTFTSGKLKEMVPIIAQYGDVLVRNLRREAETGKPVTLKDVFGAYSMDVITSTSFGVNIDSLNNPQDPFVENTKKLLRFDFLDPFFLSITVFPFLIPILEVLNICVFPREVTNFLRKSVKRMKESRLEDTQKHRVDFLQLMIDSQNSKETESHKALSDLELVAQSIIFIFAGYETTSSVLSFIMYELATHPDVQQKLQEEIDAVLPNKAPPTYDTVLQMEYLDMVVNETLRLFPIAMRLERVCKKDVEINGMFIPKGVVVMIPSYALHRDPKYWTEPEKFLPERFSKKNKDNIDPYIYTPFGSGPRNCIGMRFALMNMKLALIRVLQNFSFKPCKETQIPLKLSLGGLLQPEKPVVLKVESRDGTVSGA
Sequence of CYP2C9 (P11712 whole entry): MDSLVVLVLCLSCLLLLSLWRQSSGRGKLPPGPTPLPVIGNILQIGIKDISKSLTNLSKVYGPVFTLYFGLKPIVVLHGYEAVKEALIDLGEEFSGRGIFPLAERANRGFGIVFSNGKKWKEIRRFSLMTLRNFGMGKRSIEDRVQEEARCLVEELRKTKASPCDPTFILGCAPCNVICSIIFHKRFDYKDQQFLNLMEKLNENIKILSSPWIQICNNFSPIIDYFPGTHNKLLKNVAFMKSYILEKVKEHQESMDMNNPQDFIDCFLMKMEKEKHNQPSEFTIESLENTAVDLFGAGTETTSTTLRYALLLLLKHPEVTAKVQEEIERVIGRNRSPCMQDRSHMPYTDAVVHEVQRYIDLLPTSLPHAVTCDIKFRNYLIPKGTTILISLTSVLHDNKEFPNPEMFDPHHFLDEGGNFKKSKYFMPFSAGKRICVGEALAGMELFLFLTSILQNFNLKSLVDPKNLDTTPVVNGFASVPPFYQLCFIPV
Sequence of CYP1A2 (P05177 whole entry, canonical isoform): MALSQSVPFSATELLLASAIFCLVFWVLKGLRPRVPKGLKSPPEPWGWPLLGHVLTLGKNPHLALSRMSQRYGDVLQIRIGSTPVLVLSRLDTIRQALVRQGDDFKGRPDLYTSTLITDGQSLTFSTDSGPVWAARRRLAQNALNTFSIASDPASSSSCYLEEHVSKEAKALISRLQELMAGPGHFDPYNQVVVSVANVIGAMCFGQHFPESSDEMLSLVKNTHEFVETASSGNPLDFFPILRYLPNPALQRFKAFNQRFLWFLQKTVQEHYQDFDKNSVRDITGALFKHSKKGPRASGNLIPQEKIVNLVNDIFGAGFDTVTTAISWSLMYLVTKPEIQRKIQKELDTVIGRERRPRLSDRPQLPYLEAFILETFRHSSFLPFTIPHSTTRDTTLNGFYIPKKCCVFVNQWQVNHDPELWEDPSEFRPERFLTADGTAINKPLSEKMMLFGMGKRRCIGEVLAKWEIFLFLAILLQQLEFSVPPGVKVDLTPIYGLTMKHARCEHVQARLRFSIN
Sequence of Voltage-dependent calcium channel subunit alpha-2/delta-1 (P54289 25-956 limits assumed): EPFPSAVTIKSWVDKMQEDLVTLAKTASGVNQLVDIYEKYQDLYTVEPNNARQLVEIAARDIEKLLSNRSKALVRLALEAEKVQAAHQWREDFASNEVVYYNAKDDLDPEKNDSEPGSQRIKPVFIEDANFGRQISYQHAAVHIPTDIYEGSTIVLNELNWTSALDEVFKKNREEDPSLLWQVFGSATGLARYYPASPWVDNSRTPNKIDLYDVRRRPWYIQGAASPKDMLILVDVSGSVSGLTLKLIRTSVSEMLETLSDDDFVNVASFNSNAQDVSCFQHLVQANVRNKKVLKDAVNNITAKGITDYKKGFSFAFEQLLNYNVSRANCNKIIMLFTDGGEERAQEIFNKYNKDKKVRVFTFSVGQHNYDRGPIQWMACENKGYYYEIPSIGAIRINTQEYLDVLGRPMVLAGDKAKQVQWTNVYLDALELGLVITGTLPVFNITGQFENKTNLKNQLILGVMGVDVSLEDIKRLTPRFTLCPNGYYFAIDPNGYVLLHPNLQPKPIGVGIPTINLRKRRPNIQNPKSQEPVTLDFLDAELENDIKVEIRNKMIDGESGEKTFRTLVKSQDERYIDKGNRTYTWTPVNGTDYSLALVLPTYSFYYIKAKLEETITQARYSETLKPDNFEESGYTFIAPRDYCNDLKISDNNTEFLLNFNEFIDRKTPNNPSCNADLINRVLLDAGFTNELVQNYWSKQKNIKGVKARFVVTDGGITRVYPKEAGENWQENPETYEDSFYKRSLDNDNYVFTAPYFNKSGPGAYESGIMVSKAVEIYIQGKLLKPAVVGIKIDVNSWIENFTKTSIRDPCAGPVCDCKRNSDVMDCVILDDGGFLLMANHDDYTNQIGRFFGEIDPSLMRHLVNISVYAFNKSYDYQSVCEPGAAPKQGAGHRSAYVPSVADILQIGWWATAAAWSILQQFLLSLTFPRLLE
Sequence of Voltage-dependent calcium channel subunit alpha-2/delta-1 (P54289 957-1103 limits assumed): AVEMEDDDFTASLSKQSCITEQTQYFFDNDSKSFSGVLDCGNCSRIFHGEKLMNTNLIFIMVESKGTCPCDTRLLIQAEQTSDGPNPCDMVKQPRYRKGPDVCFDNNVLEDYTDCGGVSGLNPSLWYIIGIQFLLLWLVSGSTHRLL
Sequence of Voltage-gated inwardly rectifying potassium channel KCNH2 (Q12809 whole entry): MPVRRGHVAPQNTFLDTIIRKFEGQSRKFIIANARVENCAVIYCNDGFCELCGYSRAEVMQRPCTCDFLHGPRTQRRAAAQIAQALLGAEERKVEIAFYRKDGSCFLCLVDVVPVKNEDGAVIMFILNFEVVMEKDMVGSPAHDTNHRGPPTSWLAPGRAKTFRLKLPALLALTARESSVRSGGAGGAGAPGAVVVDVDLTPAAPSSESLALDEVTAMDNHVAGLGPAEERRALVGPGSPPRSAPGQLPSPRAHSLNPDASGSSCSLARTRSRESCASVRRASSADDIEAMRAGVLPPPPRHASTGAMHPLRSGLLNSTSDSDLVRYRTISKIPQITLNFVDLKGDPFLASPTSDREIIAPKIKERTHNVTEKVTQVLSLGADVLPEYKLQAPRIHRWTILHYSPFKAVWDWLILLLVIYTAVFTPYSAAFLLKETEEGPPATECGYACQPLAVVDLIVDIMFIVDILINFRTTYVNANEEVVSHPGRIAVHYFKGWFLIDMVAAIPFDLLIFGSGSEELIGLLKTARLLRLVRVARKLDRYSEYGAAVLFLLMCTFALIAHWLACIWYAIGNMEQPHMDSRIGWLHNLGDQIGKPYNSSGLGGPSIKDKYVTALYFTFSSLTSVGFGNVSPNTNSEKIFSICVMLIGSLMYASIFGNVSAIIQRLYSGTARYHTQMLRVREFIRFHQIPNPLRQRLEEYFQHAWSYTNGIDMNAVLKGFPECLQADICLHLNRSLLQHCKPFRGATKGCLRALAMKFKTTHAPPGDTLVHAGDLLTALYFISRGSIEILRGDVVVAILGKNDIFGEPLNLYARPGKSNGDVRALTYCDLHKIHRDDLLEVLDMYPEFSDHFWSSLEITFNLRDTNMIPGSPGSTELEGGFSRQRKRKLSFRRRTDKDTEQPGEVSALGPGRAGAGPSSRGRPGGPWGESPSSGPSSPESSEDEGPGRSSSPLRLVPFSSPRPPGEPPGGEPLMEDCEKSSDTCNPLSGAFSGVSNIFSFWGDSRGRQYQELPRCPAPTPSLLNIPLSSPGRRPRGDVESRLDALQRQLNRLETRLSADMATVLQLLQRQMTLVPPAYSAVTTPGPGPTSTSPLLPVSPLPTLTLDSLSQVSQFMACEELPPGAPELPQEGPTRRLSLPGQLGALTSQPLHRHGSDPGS
Sequence of CYP2D6 (P10635 whole entry): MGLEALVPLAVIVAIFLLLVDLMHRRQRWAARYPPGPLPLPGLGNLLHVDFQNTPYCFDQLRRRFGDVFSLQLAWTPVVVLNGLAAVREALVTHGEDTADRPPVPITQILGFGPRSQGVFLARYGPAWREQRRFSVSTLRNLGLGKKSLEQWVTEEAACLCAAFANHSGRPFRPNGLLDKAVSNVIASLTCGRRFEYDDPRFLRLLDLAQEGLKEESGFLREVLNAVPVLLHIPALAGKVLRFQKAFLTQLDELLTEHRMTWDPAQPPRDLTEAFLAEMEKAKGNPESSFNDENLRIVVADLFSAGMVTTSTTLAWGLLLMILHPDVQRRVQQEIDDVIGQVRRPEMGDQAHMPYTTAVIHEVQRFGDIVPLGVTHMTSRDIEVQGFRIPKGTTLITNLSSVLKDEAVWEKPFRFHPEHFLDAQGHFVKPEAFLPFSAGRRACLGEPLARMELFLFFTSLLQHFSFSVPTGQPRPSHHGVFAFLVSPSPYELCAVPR
Sequence of CYP2C19 (P33261 whole entry): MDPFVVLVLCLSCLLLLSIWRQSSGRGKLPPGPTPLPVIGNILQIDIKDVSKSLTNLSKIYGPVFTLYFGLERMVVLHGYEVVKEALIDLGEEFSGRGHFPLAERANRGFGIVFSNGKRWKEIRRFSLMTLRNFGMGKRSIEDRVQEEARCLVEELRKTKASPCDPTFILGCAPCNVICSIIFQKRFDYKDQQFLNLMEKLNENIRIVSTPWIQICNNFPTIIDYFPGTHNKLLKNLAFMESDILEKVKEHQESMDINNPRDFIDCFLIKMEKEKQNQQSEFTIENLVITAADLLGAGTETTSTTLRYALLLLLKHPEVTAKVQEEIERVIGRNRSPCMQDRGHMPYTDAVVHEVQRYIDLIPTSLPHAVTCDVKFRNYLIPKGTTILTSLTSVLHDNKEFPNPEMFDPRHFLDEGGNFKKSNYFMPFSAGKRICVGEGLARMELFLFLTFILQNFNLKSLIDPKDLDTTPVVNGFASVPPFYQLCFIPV

On to `CCC[C@H](c1nc2ccncc2c(=O)n1CC)N1CCN[C@H](C)C1`, for which the microsomal CLint at 1 µM in series [1] was 4.1 µL/min/mg; in series [4] it was 3.9 µL/min/mg; in [11], 2.6 µL/min/mg. In addition, the inhibition at 1 µM at CYP1A2, on CYP2C9, on CYP2C19 and against CYP2D6 was less than 50% each time. The molecule also showed an IC50 in series [2] greater than 10 µM. The same molecule showed a logD in [3] of 0.49. Further, the inhibition at 0.5 h, 1 µM at CYP3A4 is 46%. Moreover, the Activity in the series on Mus musculus is given as 69%; in series [5], “Non-Toxic”. Moreover, in series [6], the logP stood at 2.22. The same molecule showed a Cmax in [7] of 3070 ng/mL. In addition, the AUC(0-t) at 24 h in series [8] is 8050 ng·h/mL. For the same molecule, the Papp in series [9] worked out at 4.3 ×10⁻⁶ cm/s. For the same molecule, the Ki in series [10] was found to be 6 nM. In [12], the efflux ratio was found to be 5.4.
